We go through one compound from ChEMBL document CHEMBL4376902, “CN128: A New Orally Active Hydroxypyridinone Iron Chelator” (J Med Chem, 2020).

The structures appear in SMILES notation.

Data set [1] can be described thus: Ratio of drug level in liver to plasma in rat at 150 umol/kg, po measured within 10 mins by LC-MS/MS analysis. Type of data set: ADME, organism-based. The settings on record: liver and plasma. In a few lines:
(§1)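 SD rats (half male, half female, n = 6 per group) given a single oral 150 μmol/kg dose. Killed at 10 min, 30 min, 2 h or 6 h; tissues washed in saline, weighed and homogenised in acetonitrile/water 1:9 (125 mg/mL). Tissue levels compared with plasma.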

Data set [2] can be described thus: Drug metabolism in rat bile assessed as (2S,3S,4S,5R,6R)-3,4,5-trihydroxy-6-[(2R)-2-(3-hydroxy-2-methyl-4-oxo-1-pyridyl)-3-phenylpropoxy]tetrahydropyran-2-carboxylic acid/(2S,3S,4S,5R,6S)-6-[[1-[(1R)-1-benzyl-2-hydroxyethyl]-2-methyl-4-oxo-3-pyridyl]oxy]-3,4,5-trihydroxy-tetrahydropyran-2-carboxylic acid ratio formation at 150 umol/kg, po measured over 8 hrs by LC/TOF/MS/MS analysis. To be noted: in vivo. Type of data set: ADME, organism-based. In a few lines:
(§2)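 Bile collected from rats after an oral dose of 150 μmol/kg. Metabolites characterised by β-glucuronidase hydrolysis and LC-TOFMS/MS. M2/M1 ratio followed over 8 h.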

The nature of data set [3]: Cmax in Sprague-Dawley rat at 300 umol/kg, po measured up to 1440 mins by LC/MS/MS analysis. Type of data set: ADME, organism-based. Details: dose 300 umol/kg, route oral. The settings on record: in vivo.
Data set [4] is described as follows: Toxicity in Sprague-Dawley rat assessed as induction of histopathological changes in pancreas at 25 to 116 mg/kg, po dosed daily for 4 weeks during chronic 4 week toxicity test. Type of data set: organism-based. The settings on record: in vivo, 672 h.
Data set [5] can be described thus: Ratio of drug level in adrenal gland to plasma in rat at 150 umol/kg, po measured within 10 mins by LC-MS/MS analysis. Type of data set: ADME, organism-based. To be noted: adrenal gland and plasma. In a few lines: as §1
Data set [6] deals with Rattus norvegicus. The data set can be described thus: Iron scavenging activity in 59Fe-ferritin-loaded rat assessed as iron mobilization level at 450 umol/kg, po dosed 1 hr after 59Fe-ferritin injection and measured 24 hrs after 59Fe-ferritin injection by gamma counting method relative to control. Type of data set: functional. In a few lines: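 Male SD rats, 300 g, fasted overnight, given about 1 μC 59Fe-ferritin i.v. under isoflurane. Chelator gavaged 1 h later, then rats housed in metabolic cages; food returned 1 h after dosing. Killed 24 h after 59Fe-ferritin. Urine, faeces, liver and gut gamma-counted. 8 rats per condition.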

Data set [7] concerns the target T1, Cytochrome P450 1A2 (Homo sapiens, UniProt P05177).
T1 sequence (P05177 whole entry): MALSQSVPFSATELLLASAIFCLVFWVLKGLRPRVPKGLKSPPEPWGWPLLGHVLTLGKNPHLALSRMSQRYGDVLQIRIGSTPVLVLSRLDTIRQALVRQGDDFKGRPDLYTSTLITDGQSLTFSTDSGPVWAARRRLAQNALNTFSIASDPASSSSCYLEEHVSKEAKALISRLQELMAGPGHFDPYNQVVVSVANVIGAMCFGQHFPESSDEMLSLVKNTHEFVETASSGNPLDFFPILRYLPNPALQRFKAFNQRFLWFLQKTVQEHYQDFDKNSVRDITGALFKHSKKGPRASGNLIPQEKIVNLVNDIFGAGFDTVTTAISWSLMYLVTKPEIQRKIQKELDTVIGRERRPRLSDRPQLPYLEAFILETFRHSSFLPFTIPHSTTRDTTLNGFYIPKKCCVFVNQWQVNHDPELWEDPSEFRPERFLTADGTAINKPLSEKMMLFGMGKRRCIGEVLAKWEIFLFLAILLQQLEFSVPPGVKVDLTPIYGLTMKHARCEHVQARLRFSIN
In words: Inhibition of CYP1A2 in human liver microsomes. Format: ADME. On the technique in general: Microsomes from liver hold many membrane-bound enzymes, among them those of drug oxidation.

Data set [8] is described as follows: Ratio of drug level in intestine to plasma in rat at 150 umol/kg, po measured within 10 mins by LC-MS/MS analysis. Format: ADME, organism-based. To be noted: intestine and plasma. In a few lines: as §1
Data set [9] is described as follows: Drug metabolism in rat liver microsomes assessed as oxidative metabolism incubated for 1 hr relative to deferiprone. Format: ADME, Microsome.
Data set [10] in a line: Drug metabolism in rat bile assessed as (2S,3S,4S,5R,6R)-3,4,5-trihydroxy-6-[(2R)-2-(3-hydroxy-2-methyl-4-oxo-1-pyridyl)-3-phenylpropoxy]tetrahydropyran-2-carboxylic acid formation at 150 umol/kg, po by LC/TOF/MS/MS analysis. Format: ADME, organism-based. The settings on record: in vivo. In a few lines:
as §2

The nature of data set [11]: Toxicity in iron-overloaded rat assessed as drug tolerability at 75 to 1200 umol/kg, po. The settings on record: in vivo.
Data set [12] in a line: Binding affinity to Co2+ ion assessed as pM value by spectrophotometric titration method.
Data set [13] is described as follows: Apparent clearance in Sprague-Dawley rat at 600 umol/kg, po measured up to 1440 mins by LC/MS/MS analysis. Format: ADME, organism-based. To be noted: in vivo, read-out: CL(app) (converted).
Data set [14] can be described thus: Apparent clearance in Sprague-Dawley rat at 300 umol/kg, po measured up to 1440 mins by LC/MS/MS analysis. Type of data set: ADME, organism-based. The settings on record: in vivo, read-out: CL(app) (converted).
Data set [15] is described as follows: Binding affinity to Cu2+ ion assessed as affinity constant by spectrophotometric titration method.
The subject of data set [16] is Mus musculus. In words: Toxicity in mouse assessed as reduction in lymphocytes counts at 200 mg/kg, po dosed once daily for 2 months as 5 days per week schedule. To be noted: in vivo, 120 h.
Data set [17] in a line: Drug metabolism in rat bile assessed as (2S,3S,4S,5R,6S)-6-[[1-[(1R)-1-benzyl-2-hydroxyethyl]-2-methyl-4-oxo-3-pyridyl]oxy]-3,4,5-trihydroxy-tetrahydropyran-2-carboxylic acid formation at 150 umol/kg, po by LC/TOF/MS/MS analysis. The settings on record: in vivo. Format: ADME, organism-based. In a few lines:
as §2

The test system of data set [18] is Rattus norvegicus. The data set can be described thus: Iron scavenging activity in iron-overloaded rat assessed as iron removal efficacy at 75 to 1200 umol/kg, po relative to control. Format: functional. In a few lines:
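Male SD rats (300 g), fasted overnight, given about 1 μC 59Fe-ferritin i.v. under isoflurane; chelator by oral gavage 1 h later; doses 75, 150, 300, 600 and 1200 μmol/kg. Rats housed in metabolic cages, food returned 1 h post-dose; killed 24 h after ferritin injection. Urine, faeces, liver and gut gamma-counted. Iron removal expressed as % efficacy.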

Data set [19] concerns Mus musculus. The data set can be described thus: Toxicity in mouse assessed as reduction in erythrocyte population at 200 mg/kg, po dosed once daily for 2 months as 5 days per week schedule. To be noted: in vivo, 120 h.
Data set [20] in a line: Binding affinity to Fe2+ ion assessed as affinity constant by spectrophotometric titration method. In a few lines: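 Automated spectrophotometric titration with 0.1 M KOH in 0.1 pH steps, 3 min equilibration per step, 50 mm cuvette, iron complexes at ca. 40 µM. Titrated in competition with metal hydrolysis species up to pH 12.0. Hydrolysis constants taken from critical compilations. Iron spectra fitted over 400–700 nm.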

Take `Cc1c(O)c(O)cc[n+]1[C@@H](CO)Cc1ccccc1.[Cl-]`: the Kp at 10 min in data set [1], in data set [5] and in data set [8] was 3.3 to 8.8 in each case. Moreover, the Ratio in data set [2] fell in the range of 2.3 to 6.9. In [3], this compound gave a maximum concentration (Cmax) of 41900 ng/mL. Moreover, the Activity entry in [4] is “Toxic”; in data set [6], 24.8%; in [11] it was “Non-Toxic”; in data set [16], “Non-Toxic”; in data set [18] it was 3.6 - 48.5%; in data set [19], “Non-Toxic”. The compound also yielded a half-maximal inhibitory concentration (IC50) in data set [7] greater than 200 µM. For the same compound, the Drug metabolism result in data set [9], in [10] and in [17] was “Metabolite_Detected” in each case. Moreover, the pM in [12] turned out to be 6.17. The figures for the CL/F in [13] and in [14] were 15.2 mL/min/kg and 15.3 mL/min/kg, respectively. Moreover, the K is 8.31 pM in [15] and 6.22 pM in data set [20]. Besides, the log K came to 10.4 in data set [15] and 7.32 in data set [20].

The Kp is the ratio of the level in a tissue or fluid to that in plasma or blood. For orientation: Cmax means the peak of the concentration-time curve. The term IC50 denotes the concentration that gives 50% inhibition.
